From ChEMBL document CHEMBL1131385, “Does the anti-hepatitis B virus activity of (+)-5'-noraristeromycin exist in its 4'-epimer and 4'-deoxygenated derivatives?” (J Med Chem, 1998)

Experiments:
Hepatoblastoma cell line [1] = assay: Cytotoxic concentration against Hepatitis B virus in human hepatoblastoma cell line; type: functional
Hepatoblastoma cell line [2] = assay: (§1) Effective concentration against Hepatitis B virus in human hepatoblastoma cell line; type: functional, cell-based
Method in brief: (§2)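 Confluent cultures of the human hepatoblastoma line 2.2.15, which chronically produces HBV, were used to measure inhibition of HBV replication. Cells got nine consecutive daily doses of agent, with the medium removed each day.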

Hepatoblastoma cell line [3] = assay: as §1; type: functional; method in brief: as §2
[4] = Selectivity index was evaluated [Selectivity = (CC50 / EC50) against Hepatitis B virus in human hepatoblastoma cell line]; type: functional

Compound | EC50 (Hepatoblastoma cell line [2]) | EC90 (Hepatoblastoma cell line [3]) | CC50 (Hepatoblastoma cell line [1]) | SI [4]
Nc1ncnc2c1ncn2[C@H]1C[C@@H](O)[C@H](O)[C@@H]1O | > 10 µM | > 10 µM | 1880 µM | 
COC1CC(n2cnc3c(N)ncnc32)C(O)C1O (configuration not stated) | > 10 µM | > 10 µM | > 1000 µM | 
Nc1ncnc2c1ncn2[C@@H]1C[C@H](O)[C@@H](O)[C@H]1O [NORARISTEROMYCIN] | 1.4 µM | 9.6 µM | 446 µM | 46

Further compounds by falling EC50 (Hepatoblastoma cell line [2]), results first:

EC50 (Hepatoblastoma cell line [2]) | EC90 (Hepatoblastoma cell line [3]) | Compound | CC50 (Hepatoblastoma cell line [1]) | SI [4]
0.145 µM | 1.4 µM | Nc1ncnc2c1ncn2[C@H]1C=C[C@H](O)[C@@H]1O | 325 µM | 232
0.12 µM | 0.978 µM | Nc1ncnc2c1ncn2[C@@H]1CC[C@@H](O)[C@H]1O | 93 µM | 95
0.07 µM | 0.209 µM | Nc1ccn([C@@H]2CS[C@H](CO)O2)c(=O)n1 [LAMIVUDINE] | 1880 µM | 9014
